Measured values taken from ChEMBL document CHEMBL1148512, “Fluorophor-labeled spermidine derivatives as fluorescent markers in optical tumor imaging” (Bioorg Med Chem Lett, 2006).
The source made the active and inactive calls. No cut-off for these calls is given here.

How the values were obtained:
[1] = system: B16; assay: Cellular uptake in mouse B16 cells; format: ADME, cell-based
Method in brief: (§1)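 Cultured tumour cells grown on coverslips, incubated with 50 µM dye conjugate for 1, 4 and 24 h, then imaged by confocal laser scanning microscopy. Parallel incubations were run with benzyl viologen, a polyamine uptake inhibitor. B16 cells were also co-cultured with 3T3YMT-MP non-tumour cells, which express yellow fluorescent protein in mitochondria. Unlabelled cells served as reference.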

[2] = system: MH3924A; assay: Cellular uptake in rat MH3924A cells; format: ADME, cell-based; method in brief: as §1
[3] = system: B16; assay: Cytotoxicity against mouse B16 cells assessed as inhibition of colony formation at 25 uM after 4 hrs; format: functional, cell-based
Method in brief: (§2)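 Colony forming assay in MH3924A and B16 cells. Cells were exposed to dye for 4 h (1–250 µM tested across dyes) and colonies were scored 8 days later. Colony formation is expressed as percent of untreated controls.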

[4] = system: MH3924A; assay: Cytotoxicity against rat MH3924A cells assessed as inhibition of colony formation at 25 uM after 4 hrs; format: functional, cell-based; method in brief: as §2
[5] = system: B16; assay: Increase in fluorescence in mouse B16 cells after 24 hrs relative to control; format: functional, cell-based
Method in brief: (§3)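 Quantitative uptake assay: tumour cells incubated with dye for 24 h. Cell-associated fluorescence is expressed as percent increase over unlabelled tumour cells.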

[6] = system: MH3924A; assay: Increase in fluorescence in rat MH3924A cells after 24 hrs relative to control; format: functional, cell-based; method in brief: as §3
[7] = system: MH3924A; assay: Cellular uptake in rat MH3924A cells xenografted in nude Balc C nu/nu mouse by fluorescence imaging; format: ADME, cell-based; conditions: in vivo
Method in brief: (§4)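 Male Balb/c nu/nu nude mice (about 20 g) carrying subcutaneous MH3924A rat hepatoma (3–8 mm diameter). Dye given as an iv bolus via lateral tail vein, 500 lmol/kg; PBS-injected controls. Under ip ketamine/xylazine (1 mL/kg), open surgery with chest or abdominal incision. Cooled CCD imaging at 10 min, 1 h and 4 h, 60 s exposure, about 5 cm distance. Photon counts summed per equal-size region of interest (11.6 mm2) over 1 min.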

[8] = species: Mus musculus; assay: Distribution in bladder of MH3924A hepatoma bearing nude Balc C nu/nu mouse by fluorescence imaging; format: ADME, organism-based, Urinary bladder; conditions: in vivo; method in brief: as §4
[9] = species: Mus musculus; assay: Distribution in muscle of MH3924A hepatoma bearing nude Balc C nu/nu mouse by fluorescence imaging; format: ADME, organism-based, Muscle tissue; conditions: in vivo; method in brief: as §4
[10] = species: Mus musculus; assay: Distribution in lung of MH3924A hepatoma bearing nude Balc C nu/nu mouse by fluorescence imaging; format: ADME, organism-based; conditions: in vivo; method in brief: as §4

| Drug uptake [1] | Drug uptake [2] | Drug uptake [7] | Drug uptake [8] | Drug uptake [9] | Drug uptake [10] | SMILES | Activity [3] | Activity [4] | Drug uptake [5] [%] | Drug uptake [6] [%] |
| --- | --- | --- | --- | --- | --- | --- | --- | --- | --- | --- |
| Active | Active | – | – | – | – | Cc1cc2cc3cc(C)c(NC(=O)CC(N)C(=O)NCCCCNCCCN)cc3nc2cc1N (stereo not drawn) [ASPARTYL(ACRIDINE YELLOW G)SPERMIDINE] | Active | Active | – | – |
| – | Active | Active | Active | Not Active | Not Active | CNc1ccccc1C(=O)NCCCCNCCCN | – | – | 19 | 16 |
| Not Active | Not Active | – | – | – | – | NCCCNCCCCNC(=O)C[C@H](NC(=O)c1ccc(-c2c3ccc(=O)cc-3oc3cc(O)ccc23)c(C(=O)O)c1)C(=O)NCC(=O)NCC(N)=O | – | – | – | – |
